Active and inactive are the calls of the source. The rule behind the calls is not given here.
Key:
K562 [1] = assay: Induction of apoptosis in human K562 cells assessed as 32 kDa Caspase 3 precursor level incubated for 72 hrs by Western blot analysis (reference value: 100%); format: functional
Outline: (§1)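 K562 cells treated for 72 h; Bcl-2, BAX, caspase 3 precursor (32 kDa), caspase 3 active subunit (18 kDa) and PARP (112 and 85 kDa) measured by Western blot and expressed as % of untreated control.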

K562 [2] = assay: Cell cycle arrest in human K562 cells assessed as accumulation in G0/G1 phase incubated for 24 hrs by propidium iodide staining based flow cytometry (reference value: 36.28%); format: functional
Outline: (§2)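 Exponentially growing K562 cells treated for 24 or 72 h, untreated cells as control; cells stained with propidium iodide and DNA content read by flow cytometry. Phase distribution (subG1, G0/G1, S, G2/M) taken from one-parameter histograms, subG1 scored as hypodiploid, apoptotic cells.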

K562 [3] = assay: Induction of necrosis in human K562 cells incubated for 24 hrs by annexin V FITC and propidium iodide staining based flow cytometry relative to control; format: functional; parameters: concentration or dose not given beside the values
K562 [4] = assay: Cell cycle arrest in human K562 cells assessed as accumulation in S phase incubated for 72 hrs by propidium iodide staining based flow cytometry (reference value: 36.05%); format: functional; outline: as §2
K562 [5] = assay: Cell cycle arrest in human K562 cells assessed as accumulation in G0/G1 phase incubated for 72 hrs by propidium iodide staining based flow cytometry (reference value: 45.43%); format: functional; outline: as §2
K562 [6] = assay: Induction of apoptosis in human K562 cells incubated for 24 hrs by annexin V FITC and propidium iodide staining based flow cytometry relative to control; format: functional; parameters: concentration or dose not given beside the values
K562 [7] = assay: Induction of apoptosis in human K562 cells assessed as reduction in cell membrane integrity at cytotoxic IC50 incubated for 72 hrs by acridine orange and ethidium bromide double staining based fluorescence microscopy; format: functional
K562 [8] = assay: Induction of apoptosis in human K562 cells assessed as 112 kDa PARP level incubated for 72 hrs by Western blot analysis (reference value: 100%); format: functional; outline: as §1
K562 [9] = assay: Induction of apoptosis in human K562 cells incubated for 72 hrs by annexin V FITC and propidium iodide staining based flow cytometry relative to control; format: functional; parameters: concentration or dose not given beside the values
Outline: (§3)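 K562 cells treated for 72 h, stained with Annexin V-FITC/propidium iodide and analysed by flow cytometry. Apoptotic, necrotic and live fractions scored as percent of gated cells; specific apoptosis and specific necrosis calculated from these counts.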

K562 [10] = assay: Genotoxicity in human K562 cells assessed as increase in DNA damage at cytotoxic IC50 incubated for 72 hrs by comet assay; format: toxicity, cell-based; conditions: k562, 72 h
Outline: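 Modified alkaline comet assay: cells set in agarose on slides, electrophoresed horizontally, stained with ethidium bromide and imaged by fluorescence microscopy. 50 comets scored per sample; mean tail moment used as the DNA-damage measure.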

K562 [11] = assay: Cell cycle arrest in human K562 cells assessed as accumulation in sub-G1 phase incubated for 24 hrs by propidium iodide staining based flow cytometry (reference value: 1.05%); format: functional; outline: as §2
K562 [12] = assay: Induction of apoptosis in human K562 cells assessed as 85 kDa PARP level incubated for 72 hrs by Western blot analysis (reference value: 100%); format: functional; outline: as §1
K562 [13] = assay: Induction of apoptosis in human K562 cells assessed as Bax level incubated for 72 hrs by Western blot analysis (reference value: 100%); format: functional; outline: as §1
K562 [14] = assay: Cell cycle arrest in human K562 cells assessed as accumulation in G2/M phase incubated for 24 hrs by propidium iodide staining based flow cytometry (reference value: 14.29%); format: functional; outline: as §2
K562 [15] = assay: Induction of apoptosis in human K562 cells assessed as 18 kDa Caspase 3 active subunit level incubated for 72 hrs by Western blot analysis (reference value: 100%); format: functional; outline: as §1
K562 [16] = assay: Induction of apoptosis in human K562 cells assessed as Bcl2 level incubated for 72 hrs by Western blot analysis (reference value: 100%); format: functional; outline: as §1
K562 [17] = assay: Cell cycle arrest in human K562 cells assessed as accumulation in G2/M phase incubated for 72 hrs by propidium iodide staining based flow cytometry (reference value: 15.45%); format: functional; outline: as §2
K562 [18] = assay: Induction of necrosis in human K562 cells incubated for 72 hrs by annexin V FITC and propidium iodide staining based flow cytometry relative to control; format: functional; parameters: concentration or dose not given beside the values; outline: as §3
K562 [19] = assay: Cell cycle arrest in human K562 cells assessed as accumulation in S phase incubated for 24 hrs by propidium iodide staining based flow cytometry (reference value: 48.38%); format: functional; outline: as §2
K562 [20] = assay: Cell cycle arrest in human K562 cells assessed as accumulation in SubG1 phase incubated for 72 hrs by propidium iodide staining based flow cytometry (reference value: 3.07%); format: functional; outline: as §2
HT-29 = assay: Antiproliferative activity against human HT-29 cells assessed as reduction in cell growth incubated for 72 hrs by MTT assay; format: functional, cell-based; conditions: HT-29, 72 h
Outline: (§4)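 Colorimetric MTT assay on human tumour lines K562 (chronic myeloid leukemia), HL-60 (promyelocytic leukemia), Jurkat (T cell leukemia), Raji (Burkitt's lymphoma), HT-29 (colorectal adenocarcinoma), HeLa (cervix adenocarcinoma) and normal lung fibroblast MRC-5; cells exposed to compounds for 72 h. IC50 taken as concentration giving 50% growth inhibition versus untreated control.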

MRC5 = assay: Cytotoxicity against human MRC5 cells assessed as reduction in cell viability incubated for 72 hrs by MTT assay; format: cell-based; conditions: MRC5, 72 h
Outline: (§5)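 Colorimetric MTT assay on human tumour lines K562 (chronic myeloid leukemia), HL-60 (promyelocytic leukemia), Jurkat (T cell leukemia), Raji (Burkitt's lymphoma), HT-29 (colorectal adenocarcinoma), HeLa (cervix adenocarcinoma) and normal lung fibroblast MRC-5; cells exposed to compounds for 72 h.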

K562 [21] = assay: Antiproliferative activity against human K562 cells assessed as reduction in cell growth incubated for 72 hrs by MTT assay; format: functional, cell-based; conditions: K562, 72 h; outline: as §5
Raji [22] = assay: Potency index, ratio of tiazofurin IC50 to compound IC50 for cytotoxicity against human Raji cells incubated for 72 hrs by MTT assay; format: functional
Raji [23] = assay: Antiproliferative activity against human Raji cells assessed as reduction in cell growth incubated for 72 hrs by MTT assay; format: functional, cell-based; outline: as §5
Jurkat [24] = assay: Antiproliferative activity against human Jurkat cells assessed as reduction in cell growth incubated for 72 hrs by MTT assay; format: functional, cell-based; outline: as §4
Raji [25] = assay: Potency index, ratio of doxorubicin IC50 to compound IC50 for cytotoxicity against human Raji cells incubated for 72 hrs by MTT assay; format: functional
HL-60 = assay: Antiproliferative activity against human HL60 cells assessed as reduction in cell growth incubated for 72 hrs by MTT assay; format: functional, cell-based; conditions: HL-60, 72 h; outline: as §4
HeLa = assay: Antiproliferative activity against human HeLa cells assessed as reduction in cell growth incubated for 72 hrs by MTT assay; format: functional, cell-based; outline: as §4
K562 [26] = assay: Cell cycle arrest in human K562 cells assessed as decrease in cell accumulation at G2/M phase incubated for 72 hrs by propidium iodide staining based flow cytometry relative to tiazofurin; format: functional; outline: as §2
Jurkat [27] = assay: Potency index, ratio of doxorubicin IC50 to compound IC50 for cytotoxicity against human Jurkat cells incubated for 72 hrs by MTT assay; format: functional
Jurkat [28] = assay: Potency index, ratio of tiazofurin IC50 to compound IC50 for cytotoxicity against human Jurkat cells incubated for 72 hrs by MTT assay; format: functional

With `NC(=O)c1csc([C@@H]2O[C@H](CO)[C@@H](O)[C@H]2O)n1` [TIAZOFURIN] as the compound, how does the Activity (K562 [1]) read?
The Activity was 1302.79%.

What about the Activity (K562 [2]) of the same compound?
Its Activity is 37.08%.

And the Activity (K562 [3])?
The Activity was 3.76%.

What about the Activity (K562 [4]) of the same compound?
The Activity was 33.62%.

What about the Activity (K562 [5]) of the same compound?
The Activity was 35.66%.

What about the Activity (K562 [6]) of the same compound?
The Activity was -0.34%.

What about the Activity (K562 [7]) of the same compound?
The Activity was “Active”.

And the Activity (K562 [8])?
The Activity was 299.68%.

What about the Activity (K562 [9]) of the same compound?
The Activity was 13.71%.

What about the Activity (K562 [10]) of the same compound?
The Activity was “Toxic”.

What about the Activity (K562 [11]) of the same compound?
Its Activity is 2.22%.

What about the Activity (K562 [12]) of the same compound?
The Activity was 214.99%.

And the Activity (K562 [13])?
Its Activity is 338.37%.

And the Activity (K562 [14])?
Its Activity is 7.55%.

And the Activity (K562 [15])?
The Activity was 89.69%.

And the Activity (K562 [16])?
The Activity was 344.33%.

What about the Activity (K562 [17]) of the same compound?
The Activity was 5.74%.

What about the Activity (K562 [18]) of the same compound?
The Activity was 13.71%.

What about the Activity (K562 [19]) of the same compound?
The Activity was 53.16%.

And the Activity (K562 [20])?
The Activity was 24.99%.

Which IC50 (HT-29) does the source give for `COc1cccc2c1C(=O)c1c(O)c3c(c(O)c1C2=O)C[C@@](O)(C(=O)CO)C[C@@H]3O[C@H]1C[C@H](N)[C@H](O)[C@H](C)O1` [DOXORUBICIN] here?
The IC50 was 150 nM.

What does the source list for `CC(=O)N[C@@H]1[C@@H](O)[C@H](c2nc(C(N)=O)cs2)O[C@@H]1CO`?
Activity (K562 [1]): 432.96%; Activity (K562 [2]): 36.27%; Activity (K562 [3]): 8.55%; IC50 (MRC5): 42400 nM; IC50 (K562 [21]): 340 nM; Activity (K562 [4]): 41.58%; Activity (K562 [5]): 43.3%; Activity (K562 [6]): 27.17%; Activity (K562 [7]): Active; Activity (K562 [8]): 336.99%; Activity (K562 [9]): 10.14%; Ratio IC50 (Raji [22]): 1353 - 1354; IC50 (Raji [23]): 3.9 nM; Activity (K562 [10]): Toxic; IC50 (Jurkat [24]): 7.2 nM; Activity (K562 [11]): 9.84%; Ratio IC50 (Raji [25]): 764; Activity (K562 [12]): 364.31%; Activity (K562 [13]): 126.68%; Activity (K562 [14]): 4.47%; IC50 (HL-60): 3770 nM; IC50 (HeLa): > 100000 nM; Activity (K562 [15]): 87.05%; fold change (FC) (K562 [26]): 2 - 2.4; Ratio IC50 (Jurkat [27]): 4; Activity (K562 [16]): 274.16%; IC50 (HT-29): 260 nM; Activity (K562 [17]): 13.22%; Ratio IC50 (Jurkat [28]): 5; Activity (K562 [18]): 14.11%; Activity (K562 [19]): 49.42%; Activity (K562 [20]): 1.9%

Reference: ChEMBL document CHEMBL4406856, “Structure based design, synthesis and in vitro antitumour activity of tiazofurin stereoisomers with nitrogen functions at the C-2' or C-3' positions” (Eur J Med Chem, 2019)
